Test results published in publication PMC9321963 (Birth Defects Research, 2022).
Where two headings read alike, the source gives them in different places.

Legend:
[1] = biological target: TSF1 (Homo sapiens, UniProt O75716); experiment: ADP-Glo Kinase Assay, TSF1; assay type: biochemical
[2] = Toxicokinetics, rat investigative EFD study; assay type: in vivo; details: for Tmax / AUC(0-t) / Cmax: female, rat, plasma, po; for AUC(0-t) / Cmax: rat investigative EFD; for Cmax: C max
[3] = test system: pregnant rats; experiment: Rat DRF embryofetal developmental toxicity study; assay type: in vivo; details: rat DRF EFD
[4] = Toxicokinetics, rat DRF EFD study; assay type: in vivo; details: for AUC(0-t) / Cmax / Tmax: female, Sprague-Dawley (Crl:CD SD), rat, plasma, po, 60 mg/kg/day, rat DRF EFD, 60 mg/kg/day oral; for Cmax: C max; for Tmax: T max
[5] = human, male, ref McCarthy et al. ([2020]), cited from earlier work
[6] = test system: pregnant rats; experiment: Rat main embryofetal developmental toxicity study; assay type: in vivo; details: for food consumption, % of control / maternal weight gain, % of control: GD6 to GD9
Procedure, shortened: (§1)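 GLP main study following ICH S5(R2): 24 time-mated naïve Crl:CD SD females per group (plug day = GD0) given 2, 6 or 20 mg/kg/day orally once daily GD6–GD17. Vehicle was 20% w/w Kolliphor HS 15 / 50% w/w PEG 400 in water, with the compound suspended in it. Necropsy followed CO2 euthanasia on GD21. Maternal body weight, weight gain, food intake, pregnancy status, corpora lutea, postimplantation loss and live fetuses were recorded. Fetal weight, external, visceral and skeletal examinations were done.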

[7] = Rat main embryofetal developmental toxicity study; assay type: in vivo; details: female, Sprague-Dawley, rat, in vivo, oral, maternal NOAEL, rat main EFD
Procedure, shortened: as §1

[8] = test system: pregnant rabbits; experiment: Rabbit EFD studies; assay type: in vivo
[9] = Toxicokinetics, rabbit main EFD study; details: female, in vivo
[10] = Sprague-Dawley (Crl: OFA SD), 40 mg/kg/day, 40 mg/kg/day oral, GD6
[11] = Sprague-Dawley (Crl: OFA SD), 40 mg/kg/day, 40 mg/kg/day oral, GD17
[12] = Sprague-Dawley, 20 mg/kg/day, 20 mg/kg/day oral, GD6
[13] = Sprague-Dawley, 20 mg/kg/day, 20 mg/kg/day oral, GD17
[14] = rat main EFD, 2 mg/kg/day GD6-GD17
[15] = rat main EFD, 6 mg/kg/day GD6-GD17
[16] = rat main EFD, 20 mg/kg/day GD6-GD17

TSF1, sequence (O75716 whole entry): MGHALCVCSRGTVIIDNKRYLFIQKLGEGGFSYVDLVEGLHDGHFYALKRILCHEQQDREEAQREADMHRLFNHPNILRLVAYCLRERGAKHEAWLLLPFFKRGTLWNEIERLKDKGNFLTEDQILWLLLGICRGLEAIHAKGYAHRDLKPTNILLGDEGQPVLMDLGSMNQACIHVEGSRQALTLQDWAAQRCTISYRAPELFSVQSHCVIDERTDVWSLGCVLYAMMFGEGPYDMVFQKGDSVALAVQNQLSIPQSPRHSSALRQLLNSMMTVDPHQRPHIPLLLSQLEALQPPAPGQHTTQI

CS(=O)(=O)c1ccc(-c2cnc(N)c(-c3ccc(C(F)(F)F)nc3)c2)cc1 [MMV390048]
IC50 [1]: 7.3 µM
Tmax ([2]; Sprague-Dawley (Crl: OFA SD), 40 mg/kg/day): 7 h
AUC(0-t) [2, 10]: 213 µg·h/mL
AUC(0-t) [2, 11]: 310 µg·h/mL
Cmax [2, 10]: 11300 ng/mL
Cmax [2, 11]: 17100 ng/mL
Tmax ([2]; Sprague-Dawley, 20 mg/kg/day): 7 h
AUC(0-t) [2, 12]: 92.9 µg·h/mL
AUC(0-t) [2, 13]: 134 µg·h/mL
Cmax [2, 12]: 5230 ng/mL
Cmax [2, 13]: 7550 ng/mL
Maximum exposure (free) ([2]; rat investigational EFD CRL, GD17, 40 mg/kg, 7 hr post dose): 6.5 μM/L
Female with viable fetuses ([3]; 3 mg/kg/day GD6-GD17): 8/8
Postimplantation loss (%) ([3]; 3 mg/kg/day GD6-GD17): 5.1%
Female with viable fetuses ([3]; 10 mg/kg/day GD6-GD17): 8/8
Fetal BW % from CTL ([3]; 10 mg/kg/day GD6-GD17): −2%
Postimplantation loss (%) ([3]; 10 mg/kg/day GD6-GD17): 1.7%
Female with viable fetuses ([3]; 30 mg/kg/day GD6-GD17): 7/7
Fetal BW % from CTL ([3]; 30 mg/kg/day GD6-GD17): −5%
Heart VSD, fetuses with malformation/total fetuses examined ([3]; 30 mg/kg/day GD6-GD17): 1/43
Heart VSD, litters with malformation/total litters examined ([3]; 30 mg/kg/day GD6-GD17): 1/7
Postimplantation loss (%) ([3]; 30 mg/kg/day GD6-GD17): 5.9%
Treatment‐related skeletal malformations ([3]; 60 mg/kg/day): fused rib, short rib, split sternebra, and fused cervical arch
VSD, number of fetuses ([3]; 60 mg/kg/day): 3 fetuses
VSD, number of litters ([3]; 60 mg/kg/day): 3 litters
hernia of the diaphragm, number of fetuses ([3]; 60 mg/kg/day): 12 fetuses
hernia of the diaphragm, number of litters ([3]; 60 mg/kg/day): 3 litters
Blood vessels IAA, fetuses with malformation/total fetuses examined ([3]; 60 mg/kg/day GD6-GD17): 1/40
Blood vessels IAA, litters with malformation/total litters examined ([3]; 60 mg/kg/day GD6-GD17): 1/8
Female with viable fetuses ([3]; 60 mg/kg/day GD6-GD17): 8/8
Fetal BW % from CTL ([3]; 60 mg/kg/day GD6-GD17): −16%
Heart VSD, fetuses with malformation/total fetuses examined ([3]; 60 mg/kg/day GD6-GD17): 7/40
Heart VSD, litters with malformation/total litters examined ([3]; 60 mg/kg/day GD6-GD17): 3/8
Hernias, fetuses with malformation/total fetuses examined ([3]; 60 mg/kg/day GD6-GD17): 12/40
Hernias, litters with malformation/total litters examined ([3]; 60 mg/kg/day GD6-GD17): 3/8
Postimplantation loss (%) ([3]; 60 mg/kg/day GD6-GD17): 21.9%
litter size ([3]; 60 mg/kg/day, 14 in the control group): 10.6
maximum concentrations achieved in vivo, free ([4]; across rat EFD in vivo studies): 8 µM
AUC(0-t) ([4]; GD6): 229 µg·h/mL
AUC(0-t) ([4]; GD17): 361 µg·h/mL
Cmax ([4]; GD6): 15600 ng/mL
Cmax ([4]; GD17): 21300 ng/mL
Tmax ([4]; GD6): 8 h
Tmax ([4]; GD17): 4 h
Maximum exposure (free) ([4]; rat DRF EFD KIT, GD17, 60 mg/kg, 4 hr post dose): 8 μM/L
AUC(0−inf) ([5]; dose 40 mg): 30,320 hr*ng/ml
C max ([5]; dose 40 mg): 272.7 ng/mL
T max ([5]; dose 40 mg): 1.5 h
AUC(0−inf) ([5]; dose 80 mg): 82,680 hr*ng/ml
C max ([5]; dose 80 mg): 561 ng/mL
AUC(0−inf) ([5]; dose 120 mg): 137,800 hr*ng/ml
C max ([5]; dose 120 mg): 1,094 ng/ml
T max ([5]; dose 120 mg): 1 h
Developmental safety margins ([6]; rat NOAEL of 6 mg/kg/day vs observed clinical PK data, human volunteers and patients): < 1
Female with viable fetuses [6, 14]: 22/22
Postimplantation loss (%) [6, 14]: 6.9%
Edema, fetuses with malformation/total fetuses examined [6, 15]: 1/336
Edema, litters with malformation/total litters examined [6, 15]: 1/23
Female with viable fetuses [6, 15]: 23/23
Postimplantation loss (%) [6, 15]: 3.5%
food consumption, % of control ([6]; rat main EFD, 6 mg/kg/day): 8.9 % of control
maternal weight gain, % of control ([6]; rat main EFD, 6 mg/kg/day): 20.2 % of control
Female with viable fetuses [6, 16]: 22/22
Hernias, fetuses with malformation/total fetuses examined [6, 16]: 1/154
Hernias, litters with malformation/total litters examined [6, 16]: 1/22
Postimplantation loss (%) [6, 16]: 2.9%
food consumption, % of control ([6]; rat main EFD, 20 mg/kg/day): 11.5 % of control
maternal weight gain, % of control ([6]; rat main EFD, 20 mg/kg/day): 41.1 % of control
NOAEL [7]: 2 mg/kg/day
embryofetal developmental toxicity signals [8]: no signals of concern
AUC(0-t) ([9]; 1 mg/kg/day): 4.09 µg·h/mL
Cmax ([9]; 1 mg/kg/day): 250 ng/mL
Tmax ([9]; 1 mg/kg/day): 4 h
AUC(0-t) ([9]; 3 mg/kg/day): 13.6 µg·h/mL
Cmax ([9]; 3 mg/kg/day): 894 ng/mL
Tmax ([9]; 3 mg/kg/day): 2 h
AUC(0-t) ([9]; 10 mg/kg/day): 53.3 µg·h/mL
Cmax ([9]; 10 mg/kg/day): 3410 ng/mL
Tmax ([9]; 10 mg/kg/day): 2 h
